From ChEMBL document CHEMBL1154735, “A strategy to minimize reactive metabolite formation: discovery of (S)-4-(1-cyclopropyl-2-methoxyethyl)-6-[6-(difluoromethoxy)-2,5-dimethylpyridin-3-ylamino]-5-oxo-4,5-dihydropyrazine-2-carbonitrile as a potent, orally bioavailable corticotropin-releasing factor-1 receptor antagonist” (J Med Chem, 2009)
Values after ≈ are worked out from the molar mass of the structure shown. Active and inactive are the calls of the source. The rule behind the calls is not given here.

How the values were obtained:
[1] = Metabolic stability in rat liver microsomes assessed as compound remaining at 3 uM after 10 mins by HPLC/UV/MS analysis; type: ADME, Microsome; settings: read-out: Stability
Method in brief: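 Pooled human or rat liver microsomes (1 mg/mL protein) with 3 μM compound and 1.3 mM NADPH in 100 mM sodium phosphate pH 7.4 at 37 °C; final 0.015% DMSO, 0.985% acetonitrile; stopped at 0 and 10 min, percent remaining by LC/MS/MS.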

[2] = biological target: T1, Corticotropin-releasing factor receptor 1 (Rattus norvegicus, UniProt P35353); test: Displacement of [125I]Tyr-o-CRF from CRF1 receptor in rat frontal cortex homogenate by binding titration assay; type: tissue-based
T1 sequence (P35353 whole entry): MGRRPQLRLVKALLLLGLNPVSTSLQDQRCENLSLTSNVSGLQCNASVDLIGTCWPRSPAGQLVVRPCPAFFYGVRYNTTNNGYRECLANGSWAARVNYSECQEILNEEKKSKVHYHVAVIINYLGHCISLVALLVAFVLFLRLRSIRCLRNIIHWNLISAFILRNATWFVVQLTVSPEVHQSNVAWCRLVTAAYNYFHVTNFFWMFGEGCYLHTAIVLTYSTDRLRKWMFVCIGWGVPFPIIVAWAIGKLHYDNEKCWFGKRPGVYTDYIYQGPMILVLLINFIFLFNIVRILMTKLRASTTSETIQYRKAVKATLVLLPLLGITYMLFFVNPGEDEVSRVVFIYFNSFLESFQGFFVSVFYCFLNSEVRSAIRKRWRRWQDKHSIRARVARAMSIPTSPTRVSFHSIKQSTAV

[3] = Metabolic stability in human liver microsomes assessed as compound remaining at 3 uM after 10 mins by HPLC/UV/MS analysis; type: ADME, Microsome; settings: read-out: Stability
[4] = Displacement of [125I]sauvagine from CRF2 receptor in porcine choroid plexus homogenate by binding titration assay; type: tissue-based, Sus scrofa
Method in brief: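 Porcine choroid plexus homogenate; inhibition of [125I]-sauvagine binding measured in a titration format.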

Rattus norvegicus [5] = test: Ex vivo receptor occupancy of CRF1 receptor in Sprague-Dawley rat brain parietal assessed as inhibition of [125I]sauvagine binding at 10 mg/kg, po after 90 mins by autoradiography; type: functional; settings: 1.5 h
Rattus norvegicus [6] = test: Anxiolytic activity in Sprague-Dawley rat assessed as decrease in exit latency at 10 mg/kg, po after 60 mins by defensive withdrawal test; type: functional, organism-based; parameters: dose 10 mg/kg
[7] = Octanol-water partition coefficient, log D at pH 7.4; type: physicochemical
Method in brief: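 Partitioning between octanol and water at pH 7.4.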

[8] = AUC in Sprague-Dawley rat at 10 mg/kg, po dosed as aqueous suspension of Labrafil M 1944CS/DMAC/polysorbate 80, 85:10:5 (v/v) after 0.25 to 24 hrs by LC/MS/MS analysis; type: ADME, organism-based; parameters: time 0.25-24 hr, dose 10 mg/kg, route oral; settings: plasma
[9] = Cmax in Sprague-Dawley rat at 10 mg/kg, po dosed as aqueous suspension of 1% polysorbate 80 in 0.5% methylcellulose after 2 to 4 hrs by LC/MS/MS analysis; type: ADME, organism-based; parameters: dose 10 mg/kg, route oral; settings: in vivo
[10] = Fraction unbound in human serum after 3 to 7 hrs by equilibrium dialysis; type: ADME, cell-free
Method in brief: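 Human serum spiked with compound, equilibrium-dialysed against isotonic phosphate buffer for 3 or 7 h (depending on system) at 37 °C; both sides measured by LC/MS/MS, unbound fraction as buffer/serum concentration ratio.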

[11] = Dissociation constant, pKa by spectrophotometric titration method; type: physicochemical
Method in brief: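 Spectrophotometric titration over pH 2–11 in varying acetonitrile/water mixtures, extrapolated to 0% cosolvent.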

[12] = Volume of distribution at steady state in Sprague-Dawley rat at 2 mg/kg, iv after 0.17 to 24 hrs by LC/MS/MS analysis; type: ADME, organism-based; parameters: dose 2 mg/kg, route intravenous; settings: in vivo, read-out: Vdss
Method in brief: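 Sprague–Dawley rats (n = 3) dosed 2 mg/kg iv in PEG:ethanol 90:10 (v/v) at 1 mL/kg. Plasma stored at –20 °C and quantified by LC/MS/MS after acetonitrile precipitation with internal standard.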

[13] = Cmax in Sprague-Dawley rat at 10 mg/kg, po dosed as aqueous suspension of Labrafil M 1944CS/DMAC/polysorbate 80, 85:10:5 (v/v) after 2 to 4 hrs by LC/MS/MS analysis; type: ADME, organism-based; parameters: dose 10 mg/kg, route oral; settings: in vivo
[14] = Oral bioavailability in Sprague-Dawley rat at 10 mg/kg dosed as aqueous suspension of Labrafil M 1944CS/DMAC/polysorbate 80, 85:10:5 (v/v) after 0.25 to 24 hrs by LC/MS/MS analysis; type: ADME, organism-based; settings: in vivo
[15] = Clearance in Sprague-Dawley rat at 2 mg/kg, iv after 0.17 to 24 hrs by LC/MS/MS analysis; type: ADME, organism-based; parameters: dose 2 mg/kg, route intravenous; settings: in vivo
[16] = Aqueous solubility at pH 1; type: physicochemical
[17] = Oral bioavailability in Sprague-Dawley rat at 10 mg/kg dosed as aqueous suspension of 1% polysorbate 80 in 0.5% methylcellulose after 0.25 to 24 hrs by LC/MS/MS analysis; type: ADME, organism-based; settings: in vivo
[18] = Half life in Sprague-Dawley rat at 2 mg/kg, iv by LC/MS/MS analysis; type: ADME, organism-based; parameters: dose 2 mg/kg, route intravenous; settings: in vivo
[19] = AUC in Sprague-Dawley rat at 10 mg/kg, po dosed as aqueous suspension of 1% polysorbate 80 in 0.5% methylcellulose after 0.25 to 24 hrs by LC/MS/MS analysis; type: ADME, organism-based; parameters: time upper 24 hr, time lower 0.25 hr, dose 10 mg/kg, route oral; settings: in vivo
[20] = Aqueous solubility at pH 6.5; type: physicochemical

SMILES	remaining at 10 min, 3 µM [1]	IC50 [2]	remaining at 10 min, 3 µM [3]	also measured
COC[C@H](C1CC1)n1cc(C#N)nc(Nc2cc(C)c(OC)nc2C)c1=O	51%	12 nM	60%	–
CC[C@H](C)[C@H](NC(=O)[C@@H](NC(=O)[C@H](CC(=O)O)NC(=O)[C@H](CC(C)C)NC(=O)[C@H](CC(C)C)NC(=O)[C@H](CC(C)C)NC(=O)[C@H](CCCN=C(N)N)NC(=O)[C@H](CC(N)=O)NC(=O)[C@H](CC(N)=O)NC(=O)[C@H](C)NC(=O)[C@H](C)NC(=O)[C@H](CCC(N)=O)NC(=O)[C@H](CCC(N)=O)NC(=O)[C@H](CCCCN)NC(=O)[C@H](CCC(=O)O)NC(=O)[C@H](CCCCN)NC(=O)[C@H](CCC(=O)O)NC(=O)[C@H](CCC(N)=O)NC(=O)[C@H](CCCCN)NC(=O)[C@H](CCC(=O)O)NC(=O)[C@@H](NC(=O)[C@H](CCC(=O)O)NC(=O)[C@@H](NC(=O)[C@H](CCSC)NC(=O)[C@H](CCCCN)NC(=O)[C@H](CCCN=C(N)N)NC(=O)[C@H](CC(C)C)NC(=O)[C@H](CC(C)C)NC(=O)[C@H](CCC(=O)O)NC(=O)[C@H](CC(C)C)NC(=O)[C@H](CO)NC(=O)[C@H](CC(C)C)NC(=O)[C@H](CC(=O)O)NC(=O)[C@@H](NC(=O)[C@H](CO)NC(=O)[C@@H](NC(=O)[C@@H]1CCCN1C(=O)[C@@H]1CCCN1C(=O)CNC(=O)[C@@H]1CCC(=O)N1)[C@@H](C)CC)[C@@H](C)CC)[C@@H](C)CC)[C@@H](C)CC)[C@@H](C)O)C(=O)O [SAUVAGINE]	–	–	–	IC50 [4]: 0.58 nM
COCC(COC)Nc1nc(C)nc2c(-c3ccc(Cl)cc3Cl)c(C)nn12	–	–	–	inhibition in vivo at 10 mg/kg (Rattus norvegicus [5]): 89%; Activity (Rattus norvegicus [6]): Active
COC[C@@H](C)n1cc(Cl)nc(Nc2cc(C)c(OC(F)F)nc2C)c1=O	66%	1.6 nM	87%	–
COC[C@@H](C)n1cc(Cl)nc(Nc2cc(C)c(OC)nc2C)c1=O	8%	14 nM	39%	–
COC[C@H](C1CC1)n1cc(Cl)nc(Nc2cc(C)c(OC)nc2C)c1=O	24%	1.5 nM	48%	logD [7]: 3.9; AUC [8]: 3 µM·h; Cmax [9]: 180 nM; fraction unbound [10]: 0.021; pKa [11]: 3.1; Vd [12]: 19 L/kg; Cmax [13]: 510 nM; bioavailability [14]: 26%; clearance [15]: 38 mL/min/kg; solubility [16]: 116 µg/mL (≈ 306 µM); bioavailability [17]: 11%; half-life [18]: 19 h; AUC [19]: 1.3 µM·h; solubility [20]: 6 µg/mL (≈ 15.8 µM)

Continued, in another order:

remaining at 10 min, 3 µM [1]	IC50 [2]	remaining at 10 min, 3 µM [3]	SMILES	also measured
5%	0.28 nM	51%	CC[C@H](C1CC1)n1cc(Cl)nc(Nc2cc(C)c(OC)nc2C)c1=O	–
13%	1.1 nM	40%	COC[C@@H](C1CC1)n1cc(Cl)nc(Nc2cc(C)c(OC)nc2C)c1=O	–
64%	1.4 nM	78%	COC[C@@H](C1CC1)n1cc(C#N)nc(Nc2cc(C)c(OC(F)F)nc2C)c1=O	–
